Measurements from ChEMBL document CHEMBL1629550 (Antimicrob Agents Chemother, 2008).
The source made the active and inactive calls. The calls are words filed in the database; no cut-off is given here.

Key:
Listeria monocytogenes [1] = experiment: Antibacterial activity against Listeria monocytogenes EGD-e in BALB/c mouse central nervous system listeriosis model assessed as reduction in bacterial count in liver at 50 mg/kg, ip administered 36 hrs postinfection as single dose measured within 6 hr; format: functional, organism-based; parameters: dose 50 mg/kg
Summary of the method: (§1)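 Female BALB/c mice (7–8 weeks) were infected i.v. with 1 × 10^5 EGD-e and given one i.p. dose of 50 mg·kg−1 at 36 h; saline was given to controls. Groups of three were sampled at 1, 6, 24 and 48 h. Blood and homogenized liver, spleen and brain were serially diluted 10-fold on BHI agar and counted after 24 h at 37°C. Results are mean ± SE log10 CFU/organ or per ml blood.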

Listeria monocytogenes [2] = experiment: Antibacterial activity against Listeria monocytogenes EGD-e in BALB/c mouse central nervous system listeriosis model assessed as reduction in bacterial count in spleen at 50 mg/kg, ip administered 36 hrs postinfection as single dose measured within 6 hr; format: functional, organism-based; parameters: dose 50 mg/kg; summary of the method: as §1
Listeria monocytogenes [3] = experiment: Antibacterial activity against Listeria monocytogenes EGD-e in BALB/c mouse central nervous system listeriosis model assessed as increase in mouse survival at 50 mg/kg, ip administered 36 hrs postinfection every 12 hrs for 5 days; format: functional; settings: route intraperitoneal
Summary of the method: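 Female BALB/c mice, 7–8 weeks old, were infected i.v. via the tail vein with 1 × 10^5 EGD-e in 0.5 ml saline. From 36 h they received 50 mg·kg−1 i.p. in isotonic saline (0.1 ml) every 12 h for 5 days, with n = 20. Controls got saline (n = 5). Death was checked twice daily, and survivors were followed 2 months for relapse. Results were plotted as Kaplan-Meier estimates.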

Listeria monocytogenes [4] = experiment: Antibacterial activity against Listeria monocytogenes EGD-e in BALB/c mouse central nervous system listeriosis model assessed as log reduction in bacterial CFU per ml of blood at 50 mg/kg, ip administered 36 hrs postinfection as single dose measured within 1 hr; format: functional; settings: route intraperitoneal; summary of the method: as §1
Listeria monocytogenes [5] = experiment: Antibacterial activity against Listeria monocytogenes EGD-e in BALB/c mouse central nervous system listeriosis model assessed as increase in mouse survival at 50 mg/kg, ip administered 36 hrs postinfection as single dose; format: functional; settings: route intraperitoneal
Summary of the method: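 Female BALB/c mice, 7–8 weeks old, were infected via the lateral tail vein with 1 × 10^5 EGD-e in 0.5 ml saline. At 36 h they received a single 50 mg·kg−1 i.p. dose in isotonic saline (0.1 ml), with n = 12. Controls got saline (n = 5). Death was checked twice daily from 36 h, and survivors were followed 2 months. Results were plotted as Kaplan-Meier estimates.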

Listeria monocytogenes [6] = experiment: Antibacterial activity against Listeria monocytogenes EGD-e in BALB/c mouse central nervous system listeriosis model assessed as mouse survival at 50 mg/kg, ip administered 36 hrs postinfection every 12 hrs for 5 days measured after 2 months; format: functional, organism-based; parameters: dose 50 mg/kg
Summary of the method: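 BALB/c females were infected i.v. with 1 × 10^5 EGD-e. Starting 36 h after infection, they were dosed i.p. at 50 mg·kg−1 every 12 h for 5 days (n = 20); saline controls n = 5. Deaths were checked twice daily from 36 h post-infection. Survivors were followed for 2 months for relapse, and survival was analysed by Kaplan-Meier.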

[7] = Cmax in plasma in Listeria monocytogenes EGD-e infected BALB/c mouse central nervous system listeriosis model at 50 mg/kg, ip administered 36 hrs postinfection as single dose; format: ADME, organism-based; parameters: dose 50 mg/kg, route intraperitoneal
Summary of the method: (§2)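 Female BALB/c mice, 7–8 weeks old, were infected i.v. via the tail vein with 1 × 10^5 EGD-e. At 36 h they received one i.p. dose of 50 mg·kg−1 in isotonic saline. Groups of six were killed at 0–480 min. Blood-cleared brain homogenate and plasma were deproteinized with acetonitrile, with ciprofloxacin as internal standard, and analysed by reverse-phase HPLC with fluorescence detection (ex 290/em 550 nm). Cmax was read from the curves; AUC24 was calculated by the trapezoidal rule.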

Listeria monocytogenes [8] = experiment: Antibacterial activity against Listeria monocytogenes EGD-e in BALB/c mouse central nervous system listeriosis model assessed as reduction in bacterial count in spleen at 50 mg/kg, ip administered 36 hrs postinfection as single dose measured within 1 hr; format: functional, organism-based; parameters: dose 50 mg/kg; summary of the method: as §1
[9] = AUC (24 hrs) in plasma in Listeria monocytogenes EGD-e infected BALB/c mouse central nervous system listeriosis model at 50 mg/kg, ip administered 36 hrs postinfection as single dose; format: ADME, organism-based; parameters: time < 24 hr, dose 50 mg/kg, route intraperitoneal; summary of the method: as §2
Listeria monocytogenes [10] = experiment: Antibacterial activity against Listeria monocytogenes EGD-e in BALB/c mouse central nervous system listeriosis model assessed as reduction in bacterial count in liver at 50 mg/kg, ip administered 36 hrs postinfection as single dose measured within 1 hr; format: functional, organism-based; parameters: dose 50 mg/kg; summary of the method: as §1

CC1(C)S[C@@H]2[C@H](NC(=O)[C@H](N)c3ccc(O)cc3)C(=O)N2[C@H]1C(=O)O [AMOXICILLIN]
Activity (Listeria monocytogenes [1]): Active
Activity (Listeria monocytogenes [2]): Active
Activity (Listeria monocytogenes [3]): 75%
FC (Listeria monocytogenes [4]): 1
Time (Listeria monocytogenes [5]): 12 h
Activity (Listeria monocytogenes [6]): Active

COc1c(N2C[C@@H]3CCCN[C@@H]3C2)c(F)cc2c(=O)c(C(=O)O)cn(C3CC3)c12 [MOXIFLOXACIN]
Cmax [7]: 17300 ng/mL
Activity (Listeria monocytogenes [8]): Active
AUC at 24 h [9]: 27100 ng·h/mL
Activity (Listeria monocytogenes [3]): 100%
Activity (Listeria monocytogenes [10]): Active
Time (Listeria monocytogenes [5]): 24 h
Activity (Listeria monocytogenes [6]): Active
